Data from ChEMBL document CHEMBL4765234 (J Med Chem, 2016).
The source made the active and inactive calls. No cut-off for these calls is given here.

Experiments:
[1] = Drug metabolism in dog hepatocytes assessed as glucuronidation by LC-MS/MS analysis; type: ADME, cell-based, Canis lupus familiaris, Hepatocyte
[2] = Drug metabolism in rat hepatocytes assessed as glucuronidation by LC-MS/MS analysis; type: ADME, cell-based, Hepatocyte
[3] = Clearance in human liver microsomes by LC-MS/MS analysis; type: ADME, Microsome
Mus musculus = assay: Agonist activity at GPR40 in Balb/c mouse assessed as increase in GLP-1 levels in blood at 30 mg/kg, po measured at 15 to 180 mins by ELISA; type: functional, organism-based; settings: filed as agonist, time lower […], time upper 180.0 min
[4] = Metabolic stability in human liver microsomes assessed as compound hydrolysis incubated for 30 mins by LC-MS/MS analysis; type: ADME, Microsome; settings: read-out: Drug degradation
How it was run: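 Incubated 30 min with mouse or human liver microsomes. Stability reported as % metabolized.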

[5] = biological target: Voltage-gated inwardly rectifying potassium channel KCNH2 (Homo sapiens, UniProt Q12809); assay: Inhibition of human ERG
Chain of Voltage-gated inwardly rectifying potassium channel KCNH2 (Q12809 whole entry): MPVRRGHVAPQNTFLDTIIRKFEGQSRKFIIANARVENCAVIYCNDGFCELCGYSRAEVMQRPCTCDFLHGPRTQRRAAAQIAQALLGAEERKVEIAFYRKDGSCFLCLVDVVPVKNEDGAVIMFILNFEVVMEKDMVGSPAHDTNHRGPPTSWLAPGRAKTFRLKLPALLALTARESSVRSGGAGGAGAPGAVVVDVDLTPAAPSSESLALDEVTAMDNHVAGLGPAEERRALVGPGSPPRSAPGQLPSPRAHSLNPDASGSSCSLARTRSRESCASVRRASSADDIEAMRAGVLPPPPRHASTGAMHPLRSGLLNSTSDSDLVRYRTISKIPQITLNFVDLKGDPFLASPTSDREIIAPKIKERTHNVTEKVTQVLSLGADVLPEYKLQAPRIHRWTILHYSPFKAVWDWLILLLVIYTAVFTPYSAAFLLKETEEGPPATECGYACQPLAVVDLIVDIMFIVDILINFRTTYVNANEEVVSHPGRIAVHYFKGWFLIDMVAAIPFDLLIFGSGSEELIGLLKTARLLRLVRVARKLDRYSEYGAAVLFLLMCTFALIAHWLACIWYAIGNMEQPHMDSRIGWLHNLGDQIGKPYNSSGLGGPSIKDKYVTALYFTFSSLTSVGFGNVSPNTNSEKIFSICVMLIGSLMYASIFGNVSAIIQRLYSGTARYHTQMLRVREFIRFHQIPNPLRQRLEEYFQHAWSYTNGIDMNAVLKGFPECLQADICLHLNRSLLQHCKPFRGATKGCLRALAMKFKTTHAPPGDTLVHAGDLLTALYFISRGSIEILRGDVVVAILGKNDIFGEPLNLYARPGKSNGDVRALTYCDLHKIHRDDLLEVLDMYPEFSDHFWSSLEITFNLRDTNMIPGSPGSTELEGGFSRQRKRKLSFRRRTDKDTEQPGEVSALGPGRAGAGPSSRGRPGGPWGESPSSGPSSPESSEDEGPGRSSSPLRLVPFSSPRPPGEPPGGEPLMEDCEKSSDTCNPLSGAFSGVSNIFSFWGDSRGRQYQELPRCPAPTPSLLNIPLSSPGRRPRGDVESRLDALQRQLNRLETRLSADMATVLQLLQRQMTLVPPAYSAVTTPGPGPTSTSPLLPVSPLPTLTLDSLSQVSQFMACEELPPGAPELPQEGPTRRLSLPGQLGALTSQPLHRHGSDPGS

Rattus norvegicus = assay: Hypoglycemic activity in Zucker fatty diabetes mellitus rat model assessed as reduction in blood glucose level administered orally for 21 days and measured at 10 to 60 mins post glucose challenge on day 1 by OGTT; type: functional, organism-based; settings: dose 0.03-1 mg/kg, time 21.0 day
[6] = biological target: T1, Peroxisome proliferator-activated receptor delta (Homo sapiens, UniProt Q03181); assay: Agonist activity at human Gal4-fused PPARdelta LBD expressed in African green monkey CV1 cells cotransfected with pRL-SV40 plasmid measured after 24 hrs by luciferase reporter gene assay; type: cell-based, CV-1
T1 sequence (Q03181 whole entry): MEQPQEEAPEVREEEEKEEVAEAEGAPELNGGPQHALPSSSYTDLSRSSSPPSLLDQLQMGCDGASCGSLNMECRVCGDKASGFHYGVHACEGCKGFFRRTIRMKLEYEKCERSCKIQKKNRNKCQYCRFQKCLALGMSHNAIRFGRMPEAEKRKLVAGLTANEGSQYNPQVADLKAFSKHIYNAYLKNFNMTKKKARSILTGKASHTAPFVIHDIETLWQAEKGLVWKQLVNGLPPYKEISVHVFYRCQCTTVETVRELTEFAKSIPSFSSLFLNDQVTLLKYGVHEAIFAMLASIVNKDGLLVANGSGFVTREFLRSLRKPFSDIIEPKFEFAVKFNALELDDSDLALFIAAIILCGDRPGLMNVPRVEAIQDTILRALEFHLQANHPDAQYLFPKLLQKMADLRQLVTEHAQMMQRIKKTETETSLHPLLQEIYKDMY
How it was run: (§1)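 CV1 African green monkey kidney cells were cotransfected, in DMEM with 5% charcoal-stripped FBS, with two plasmids: an SV40-driven Gal4 DBD–PPARα or PPARδ LBD hybrid, and a 5×Gal4-element firefly luciferase reporter. Cells were replated at 15000/well for 4 h, then exposed to 0.17 nM–10 μM in half-log steps for 24 h. Luciferase was read, normalized to maximum from 10 μM reference agonist, and fit by a 4-parameter model.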

[7] = biological target: T2, Peroxisome proliferator-activated receptor delta (Homo sapiens) (UniProt Q03181); assay: Agonist activity at human Gal4-fused PPARdelta LBD expressed in African green monkey CV1 cells cotransfected with pRL-SV40 plasmid assessed as maximum efficacy measured after 24 hrs by luciferase reporter gene assay relative to control; type: cell-based; settings: CV-1; how it was run: as §1
T2 sequence (whole entry): T1 sequence (Q03181 whole entry)

[8] = biological target: T3, Peroxisome proliferator-activated receptor alpha (Homo sapiens, UniProt Q07869); assay: Agonist activity at human Gal4-fused PPARalpha LBD expressed in African green monkey CV1 cells cotransfected with pRL-SV40 plasmid measured after 24 hrs by luciferase reporter gene assay; type: cell-based, CV-1; how it was run: as §1
T3 sequence (Q07869 whole entry): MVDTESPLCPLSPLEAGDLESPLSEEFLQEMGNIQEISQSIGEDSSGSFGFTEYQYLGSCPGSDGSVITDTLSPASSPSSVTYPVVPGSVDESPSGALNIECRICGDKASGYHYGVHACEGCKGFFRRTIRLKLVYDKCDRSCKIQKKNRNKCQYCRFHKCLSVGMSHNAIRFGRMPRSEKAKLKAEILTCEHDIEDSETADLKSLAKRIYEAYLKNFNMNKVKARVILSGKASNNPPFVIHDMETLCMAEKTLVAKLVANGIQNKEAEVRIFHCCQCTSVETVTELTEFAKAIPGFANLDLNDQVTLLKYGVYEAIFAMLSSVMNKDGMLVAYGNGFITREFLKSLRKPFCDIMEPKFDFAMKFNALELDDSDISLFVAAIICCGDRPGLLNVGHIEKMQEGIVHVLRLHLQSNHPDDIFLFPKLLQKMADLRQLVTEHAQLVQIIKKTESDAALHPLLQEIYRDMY

RXR alpha/PPAR gamma = biological target: T4, RXR alpha/PPAR gamma (Homo sapiens, UniProt P19793+P37231); assay: Agonist activity at human CMV-fused […]/RXRalpha (unknown origin) expressed in African green monkey CV1 cells transfected with luciferase plasmid measured after 24 hrs by luciferase reporter gene assay; type: cell-based, CV-1
T4 sequence (P37231 whole entry): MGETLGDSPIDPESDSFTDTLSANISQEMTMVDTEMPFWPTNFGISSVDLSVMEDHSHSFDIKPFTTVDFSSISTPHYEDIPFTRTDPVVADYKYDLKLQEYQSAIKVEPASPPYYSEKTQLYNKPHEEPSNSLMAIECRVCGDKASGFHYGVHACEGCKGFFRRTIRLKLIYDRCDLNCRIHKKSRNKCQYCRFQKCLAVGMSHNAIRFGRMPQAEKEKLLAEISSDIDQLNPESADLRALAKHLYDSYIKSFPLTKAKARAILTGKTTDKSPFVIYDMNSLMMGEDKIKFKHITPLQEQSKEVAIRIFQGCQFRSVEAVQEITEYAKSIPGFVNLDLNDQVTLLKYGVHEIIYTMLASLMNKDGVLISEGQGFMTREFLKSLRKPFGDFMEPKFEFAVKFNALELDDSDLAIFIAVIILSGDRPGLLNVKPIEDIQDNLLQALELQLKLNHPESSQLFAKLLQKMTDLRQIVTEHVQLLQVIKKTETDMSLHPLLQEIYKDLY
T4 sequence (P19793 whole entry): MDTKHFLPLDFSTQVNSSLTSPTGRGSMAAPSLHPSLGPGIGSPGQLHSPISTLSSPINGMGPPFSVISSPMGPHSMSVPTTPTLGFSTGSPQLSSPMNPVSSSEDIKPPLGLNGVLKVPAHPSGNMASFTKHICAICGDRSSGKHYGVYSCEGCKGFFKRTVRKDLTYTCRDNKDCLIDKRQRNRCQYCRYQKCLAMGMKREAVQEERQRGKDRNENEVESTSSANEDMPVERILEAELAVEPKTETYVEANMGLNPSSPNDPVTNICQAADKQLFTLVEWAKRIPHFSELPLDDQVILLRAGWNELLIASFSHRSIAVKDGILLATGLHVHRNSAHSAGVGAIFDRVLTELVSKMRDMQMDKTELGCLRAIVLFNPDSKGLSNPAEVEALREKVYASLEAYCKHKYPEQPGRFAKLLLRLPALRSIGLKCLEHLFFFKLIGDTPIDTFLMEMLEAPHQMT
How it was run: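 CV1 cells were transfected, in DMEM with 5% charcoal-stripped FBS, with CMV-driven full PPARγ and RXRα plus a 2×PPRE TK-promoter luciferase reporter. After overnight growth, cells were replated at 15000/well for 4 h, then treated with 0.17 nM–10 μM in half-log dilutions for 24 h. Lysate luminescence was expressed as % of the maximum from 10 μM reference PPARγ agonist and fit to a 4-parameter logistic.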

Row | SMILES | Drug metabolism [1] | Drug metabolism [2] | CLH [3] [h⁻¹] | Activity (Mus musculus) | metabolised at 0.5 h [4] [%] | IC50 [5] [µM] | Activity (Rattus norvegicus) | EC50 [6] [µM] | Emax [7] [%] | EC50 [8] [µM] | EC50 (RXR alpha/PPAR gamma) [µM]
1 | CC#C[C@@H](CC(=O)O)c1ccc(OCc2ccc(CN3CCC4(C=Cc5ccccc54)CC3)s2)cc1 | Metabolite_Detected | Metabolite_Detected |  |  |  |  |  |  |  |  | 
2 | CC#C[C@@H](CC(=O)O)c1ccc(OCc2ccc(CN3CCC4(C=Cc5ccccc54)CC3)cc2)cc1 [LY2881835] | Metabolite_Detected | Metabolite_Detected | 0.033 | Active | 38 | > 10 | Dose-dependent effect | > 10 | 5 | > 10 | > 10
3 | CC#C[C@@H](CC(=O)O)c1ccc(OCc2ccc(CN3CCCc4cccc(OC)c43)s2)cc1 | Metabolite_Detected | Metabolite_Detected | 0.0048 | Active | 24 | > 10 | Dose-dependent effect | > 10 | 1 | > 10 | > 10
4 | CC#C[C@@H](CC(=O)O)c1ccc(OCc2ccc(CN3CCC4(CCc5ccccc54)CC3)s2)cc1 | Metabolite_Detected | Metabolite_Detected | 0.109 | Active | 44 | > 10 | Dose-dependent effect | > 10 | 2 | > 10 | > 10
